Results published in PMC2963662 (Neuropharmacology, 2010).

Experiments:
Experiment in all cases: two-electrode voltage clamp, Xenopus oocytes
Type in all cases: cell-based
[1] = target: α5β3γ2 GABAA receptor (rat, oocytes) (Rattus norvegicus, UniProt P18508+P19969); settings: read-out: α5
In short: (§1)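 Oocytes from Xenopus laevis were injected with mRNA made from rat GABAA subunit cDNAs. Two-electrode voltage clamp was done at room temperature, holding at −60 mV, with electrodes filled with […]. Cells were perfused at 6 ml/min with Ringer (90 mM NaCl, 5 mM HEPES pH 7.4, 1 mM MgCl2, KCl, CaCl2). Drug in 0.1% DMSO final was pre-applied for 30 sec, then co-applied with GABA until peak, with washes of up to 15 min.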

[2] = target: α2β3γ2 GABAA receptor (rat, oocytes) (Rattus norvegicus, UniProt P18508+P23576); settings: read-out: α2
Chain of α2β3γ2 GABAA receptor (rat, oocytes) (P23576 29-451): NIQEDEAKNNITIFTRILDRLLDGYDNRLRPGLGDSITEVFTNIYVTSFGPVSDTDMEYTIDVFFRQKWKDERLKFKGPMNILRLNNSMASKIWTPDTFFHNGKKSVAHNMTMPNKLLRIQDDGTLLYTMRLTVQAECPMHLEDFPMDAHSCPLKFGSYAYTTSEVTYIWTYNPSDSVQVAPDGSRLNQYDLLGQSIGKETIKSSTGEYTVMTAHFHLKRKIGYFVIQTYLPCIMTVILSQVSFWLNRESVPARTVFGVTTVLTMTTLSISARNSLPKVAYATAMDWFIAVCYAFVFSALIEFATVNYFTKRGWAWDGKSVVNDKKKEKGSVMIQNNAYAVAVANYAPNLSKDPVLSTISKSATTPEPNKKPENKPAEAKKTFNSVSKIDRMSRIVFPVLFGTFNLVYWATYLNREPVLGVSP
Chain of α2β3γ2 GABAA receptor (rat, oocytes) (P18508 39-466): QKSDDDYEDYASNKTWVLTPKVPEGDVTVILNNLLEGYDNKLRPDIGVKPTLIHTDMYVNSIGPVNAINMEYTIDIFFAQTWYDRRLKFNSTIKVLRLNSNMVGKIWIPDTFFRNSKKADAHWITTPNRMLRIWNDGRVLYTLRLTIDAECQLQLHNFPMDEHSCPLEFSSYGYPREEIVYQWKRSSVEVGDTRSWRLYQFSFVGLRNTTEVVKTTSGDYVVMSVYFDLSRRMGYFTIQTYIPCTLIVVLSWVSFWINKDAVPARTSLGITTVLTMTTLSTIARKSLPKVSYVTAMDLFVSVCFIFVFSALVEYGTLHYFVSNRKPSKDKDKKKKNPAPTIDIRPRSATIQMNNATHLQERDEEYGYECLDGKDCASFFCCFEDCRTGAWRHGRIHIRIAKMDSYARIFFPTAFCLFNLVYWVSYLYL
Chain of α2β3γ2 GABAA receptor (rat, oocytes) (P63079 26-473 partner): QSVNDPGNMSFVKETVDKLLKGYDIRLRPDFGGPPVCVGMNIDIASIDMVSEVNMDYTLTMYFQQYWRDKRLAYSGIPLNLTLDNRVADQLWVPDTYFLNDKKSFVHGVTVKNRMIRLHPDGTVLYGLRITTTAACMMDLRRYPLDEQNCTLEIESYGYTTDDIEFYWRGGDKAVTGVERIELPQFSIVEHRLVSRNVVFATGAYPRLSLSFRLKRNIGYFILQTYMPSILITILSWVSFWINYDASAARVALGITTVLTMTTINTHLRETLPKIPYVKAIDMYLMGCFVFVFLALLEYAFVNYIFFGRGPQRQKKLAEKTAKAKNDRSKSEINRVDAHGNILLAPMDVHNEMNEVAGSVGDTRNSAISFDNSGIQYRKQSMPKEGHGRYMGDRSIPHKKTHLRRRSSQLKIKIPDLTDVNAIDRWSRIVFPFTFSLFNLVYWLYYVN
In short: as §1

[3] = target: α3β3γ2 GABAA receptor (rat, oocytes) (Rattus norvegicus, UniProt P18508+P20236); settings: read-out: α3
Chain of α3β3γ2 GABAA receptor (rat, oocytes) (P20236 29-493): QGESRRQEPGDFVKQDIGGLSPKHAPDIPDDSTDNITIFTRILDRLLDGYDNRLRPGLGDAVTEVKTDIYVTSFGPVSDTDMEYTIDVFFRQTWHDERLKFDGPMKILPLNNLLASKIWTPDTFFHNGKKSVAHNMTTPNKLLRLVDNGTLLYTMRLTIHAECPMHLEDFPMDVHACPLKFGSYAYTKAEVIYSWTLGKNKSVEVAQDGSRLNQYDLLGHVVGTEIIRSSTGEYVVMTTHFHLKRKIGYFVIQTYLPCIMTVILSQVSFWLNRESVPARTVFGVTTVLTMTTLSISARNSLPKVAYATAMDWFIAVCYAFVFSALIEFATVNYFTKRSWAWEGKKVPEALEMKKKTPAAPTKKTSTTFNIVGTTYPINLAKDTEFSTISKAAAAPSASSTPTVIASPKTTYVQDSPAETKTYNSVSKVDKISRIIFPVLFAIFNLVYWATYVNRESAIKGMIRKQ
Chain of α3β3γ2 GABAA receptor (rat, oocytes) (P18508 39-466): as the sequence (P18508 39-466) above
Chain of α3β3γ2 GABAA receptor (rat, oocytes) (P63079 26-473 partner): as the sequence (P63079 26-473 partner) above
In short: as §1

[4] = target: α1β3γ2 GABAA receptor (rat, oocytes) (Rattus norvegicus, UniProt P18508+P62813); settings: read-out: α1
Chain of α1β3γ2 GABAA receptor (rat, oocytes) (P62813 28-455): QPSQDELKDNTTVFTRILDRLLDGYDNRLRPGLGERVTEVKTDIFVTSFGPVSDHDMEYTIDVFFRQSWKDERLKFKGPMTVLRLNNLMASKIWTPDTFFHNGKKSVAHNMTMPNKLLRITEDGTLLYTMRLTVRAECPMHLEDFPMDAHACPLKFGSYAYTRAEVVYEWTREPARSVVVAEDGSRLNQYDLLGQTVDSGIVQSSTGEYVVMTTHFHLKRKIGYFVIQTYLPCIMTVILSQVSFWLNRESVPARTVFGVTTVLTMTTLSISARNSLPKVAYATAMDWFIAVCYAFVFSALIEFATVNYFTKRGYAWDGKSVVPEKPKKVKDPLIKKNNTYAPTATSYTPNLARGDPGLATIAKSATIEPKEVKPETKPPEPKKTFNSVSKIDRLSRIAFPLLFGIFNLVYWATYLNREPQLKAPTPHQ
Chain of α1β3γ2 GABAA receptor (rat, oocytes) (P18508 39-466): as the sequence (P18508 39-466) above
Chain of α1β3γ2 GABAA receptor (rat, oocytes) (P63079 26-473 partner): as the sequence (P63079 26-473 partner) above
In short: as §1

Chain of α5β3γ2 GABAA receptor (rat, oocytes) (P19969 26-464): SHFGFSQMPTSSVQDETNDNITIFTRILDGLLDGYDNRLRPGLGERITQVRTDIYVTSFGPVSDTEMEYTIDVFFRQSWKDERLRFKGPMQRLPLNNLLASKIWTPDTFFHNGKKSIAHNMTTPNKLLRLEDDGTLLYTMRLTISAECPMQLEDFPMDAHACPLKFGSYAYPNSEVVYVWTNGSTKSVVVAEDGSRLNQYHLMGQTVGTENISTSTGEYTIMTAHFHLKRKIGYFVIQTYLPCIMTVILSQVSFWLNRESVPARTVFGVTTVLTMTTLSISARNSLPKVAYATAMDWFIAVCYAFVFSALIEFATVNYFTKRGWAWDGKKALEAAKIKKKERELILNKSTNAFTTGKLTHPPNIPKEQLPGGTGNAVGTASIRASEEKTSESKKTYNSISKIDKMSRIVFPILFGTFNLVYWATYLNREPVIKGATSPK
Chain of α5β3γ2 GABAA receptor (rat, oocytes) (P18508 39-466): as the sequence (P18508 39-466) above
Chain of α5β3γ2 GABAA receptor (rat, oocytes) (P63079 26-473 partner): as the sequence (P63079 26-473 partner) above

| SMILES | activity at 1 µM [1] [%] | activity at 1 µM [2] [%] | activity at 1 µM [3] [%] | activity at 1 µM [4] [%] |
| --- | --- | --- | --- | --- |
| CN1C(=O)CN=C(c2ccccc2)c2cc(Cl)ccc21 [Diazepam] | 342 | 536 | 752 | 314 |
| C#Cc1ccc2c(c1)C(c1ccccc1F)=N[C@@H](C)c1c(C(=O)OCC)ncn1-2 [SH-053-2'F-S-CH3, (S)-8-ethynyl-6-(2-fluoro-phenyl)-4-methyl-4H-2,5,10b-triaza-benzo[e]azulene-3-carboxylic acid ethyl ester] | 389 |  |  |  |
